Measurements from ChEMBL document CHEMBL4004863, “Design, synthesis, biological evaluation and X-ray structural studies of potent human dihydroorotate dehydrogenase inhibitors based on hydroxylated azole scaffolds” (Eur J Med Chem, 2017).
Values after ≈ are worked out from the molar mass of the structure shown. Active and inactive are the calls of the source. The rule behind the calls is not given here.

What was measured:
Jurkat [1] = experiment: Antiproliferative activity against human Jurkat T cells assessed as DNA content after 72 hrs by Hoechst 33258 dye based fluorometric method; format: functional, cell-based
In short: (§1)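 Jurkat T cells grown in X-VIVO 15 with 10% FBS and antibiotic-antimycotic at 37 °C, 5% CO2, passages 5–10, mycoplasma-free, STR-authenticated. IC50 came from nonlinear regression, mean ± SE of three experiments. Uridine, where added, was at 100 μM.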

Jurkat [2] = experiment: Cytotoxicity against human Jurkat T cells assessed as compound concentration required to induce up to 30% cell death after 72 hrs by CellTox green assay
[3] = Stability in human Jurkat cells assessed as parent compound remaining at 100 uM after 72 hrs by HPLC-UV method; format: ADME, cell-based; conditions: read-out: Stability
Jurkat [4] = experiment: Antiproliferative activity against human Jurkat T cells assessed as DNA content up to 100 uM after 72 hrs in presence of exogenous uridine by Hoechst 33258 dye based fluorometric method; format: functional, cell-based; in short: as §1
PBMC = experiment: Immunosuppressive activity against human PBMC assessed as inhibition of PHA-stimulated cell proliferation preincubated for 2 hrs followed by PHA stimulation for 72 hrs by BrdU incorporation assay; format: functional, cell-based
[5] = Solubility in pH 7.4 PBS buffer at 1 mg after 24 hrs by HPLC-UV method; format: physicochemical
Jurkat [6] = experiment: Antiproliferative activity against human Jurkat T cells assessed as DNA content up to 200 uM after 72 hrs in presence of exogenous uridine by Hoechst 33258 dye based fluorometric method; format: functional, cell-based
In short: as §1, with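 “STR-authenticated. 5×10^3 cells were exposed to 0.001–200 μM compound or DMSO vehicle for 72 h, lysed in 0.02% SDS/SSC, and stained with Hoechst 33258 (ex 355/em 460 nm).” for “STR-authenticated.”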

[7] = Solubility in human Jurkat cell growing medium with 1% DMSO at 1 mg after 24 hrs by HPLC-UV method; format: physicochemical
[8] = Solubility in pH 7.4 PBS buffer with 1% DMSO at 1 mg after 24 hrs by HPLC-UV method; format: physicochemical
[9] = Selectivity index, ratio of compound concentration required to induce up to 30% cell death in human Jurkat T cells to IC50 for antiproliferative activity against human Jurkat T cells; format: functional
In short: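 Ratio of two Jurkat T-cell readouts, both after 72 h compound or DMSO exposure of 5×10^3 cells/well. The numerator is the concentration causing ≥30% cytotoxicity by CellTox green (0.001–100 μM). Cells were grown in X-VIVO 15 with 10% FBS; three independent experiments.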

SMILES | IC50 (Jurkat [1]) | remaining at 72 h, 100 µM [3] | Activity (Jurkat [2]) | Activity (Jurkat [4]) | IC50 (PBMC) | solubility at 24 h [5] | Activity (Jurkat [6]) | solubility at 24 h [7] | solubility at 24 h [8] | Selectivity Index [9]
Cn1nc(O)c(C(=O)Nc2c(F)cc(-c3ccccc3)cc2F)n1 | 13.3 µM |  | 49.3 µM |  |  |  |  |  |  | 
Cc1c(-c2ccc(-c3ccccc3F)cc2)nc2ccc(F)cc2c1C(=O)O [BREQUINAR] | 0.93 µM | 98% | 45 µM | inactive | 4.3 µM | 359 µM (≈ 135 µg/mL) |  |  |  | 
C/C(O)=C(\C#N)C(=O)Nc1ccc(C(F)(F)F)cc1 [TERIFLUNOMIDE] |  | 101% | 53 µM |  | 54.3 µM |  | inactive |  |  | 
Cc1c(C(=O)Nc2c(F)c(F)c(-c3ccccc3)c(F)c2F)c(O)nn1C | 2.22 µM | 94% | 82 µM | inactive | 10.7 µM | < 0.1 µM |  | > 100 µM | 7 µM (≈ 2.66 µg/mL) | 70
O=C(Nc1c(F)c(F)c(-c2ccccc2)c(F)c1F)c1nsnc1O | 1.04 µM | 80% | 78 µM | inactive | 6.2 µM | 1690 µM (≈ 626 µg/mL) |  |  |  | 70
O=C(Nc1c(F)c(F)c(-c2cccc(OC(F)(F)F)c2)c(F)c1F)c1nsnc1O | 2.5 µM |  | 5.2 µM |  |  |  |  |  |  | 
O=C(Nc1c(F)c(F)c(-c2ccccc2)c(F)c1F)c1nn(CC2CC2)nc1O | 7.13 µM |  | 11 µM |  |  |  |  |  |  | 

Further compounds by falling IC50 (Jurkat [1]), results first:

IC50 (Jurkat [1]) | remaining at 72 h, 100 µM [3] | SMILES | Activity (Jurkat [2]) | Activity (Jurkat [4]) | IC50 (PBMC) | solubility at 24 h [5] | Activity (Jurkat [6]) | solubility at 24 h [7] | solubility at 24 h [8] | Selectivity Index [9]
68.3 µM |  | O=C(Nc1c(F)c(F)c(-c2cccc(OC(F)(F)F)c2)c(F)c1F)c1no[nH]c1=O | > 100 µM |  |  |  |  |  |  | 
59.7 µM |  | O=C(Nc1c(F)c(F)c(-c2ccccc2)c(F)c1F)c1no[nH]c1=O | > 100 µM |  |  |  |  |  |  | 
35.7 µM |  | Cn1nc(O)c(C(=O)Nc2ccc(-c3ccccc3)cc2F)n1 | 56.8 µM |  |  |  |  |  |  | 
5.82 µM | 99% | Cn1nnc(O)c1C(=O)Nc1c(F)c(F)c(-c2ccccc2)c(F)c1F | 8.3 µM |  |  | 48 µM (≈ 17.6 µg/mL) |  |  |  | 
3.22 µM |  | O=C(Nc1c(F)c(F)c(-c2ccccc2)c(F)c1F)c1c(O)nnn1CC1CC1 | 6 µM |  |  |  |  |  |  | 
